Laboratory results from ChEMBL document CHEMBL3596194, “Design, synthesis and biological evaluation of bivalent benzoxazolone and benzothiazolone ligands as potential anti-inflammatory/analgesic agents” (Bioorg Med Chem, 2015).
Calls of active or inactive are those of the source. No cut-off for these calls is given here.

How the values were obtained:
SK-MEL [1] = test: Cytotoxicity against human SK-MEL cells up to 25 ug/ml after 48 hrs by neutral red assay relative to control; format: cell-based
Outline: (§1)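 Cells grown in RPMI-1640 with 10% bovine calf serum and amikacin at 37 °C, 5% CO2. Seeded at 25,000 cells/well and grown 24 h, then exposed 48 h to samples diluted in serum-free medium. Viability by Neutral Red; % decrease vs vehicle; IC50 from dose curves. Triplicate runs, mean reported; doxorubicin as positive control.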

SK-OV-3 [2] = test: Cytotoxicity against human SKOV3 cells up to 25 ug/ml after 48 hrs by neutral red assay relative to control; format: cell-based; details: sk-ov-3, 48 h; outline: as §1
BT-549 [3] = test: Cytotoxicity against human BT549 cells up to 25 ug/ml after 48 hrs by neutral red assay relative to control; format: cell-based; details: bt-549, 48 h; outline: as §1
Vero [4] = test: Cytotoxicity against African green monkey Vero cells up to 25 ug/ml after 48 hrs by neutral red assay relative to control; format: cell-based; details: chlorocebus sabaeus; outline: as §1
[5] = Cytotoxicity against pig LLC-PK11 cells after 48 hrs by neutral red assay relative to control; format: cell-based; details: Sus scrofa, LLC-PK11, 48 h
Outline: (§2)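 Cells grown in RPMI-1640 with 10% bovine calf serum and amikacin at 37°C, 5% CO₂. Seeded 25,000 cells/well, grown 24 h, then exposed to compounds diluted in serum-free medium for 48 h. Viability by Neutral Red uptake, % decrease versus vehicle control. IC50 from dose curves, triplicate means. Doxorubicin positive control.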

[6] = Antiinflammatory activity in human SW1353 cells assessed as inhibition of PMA-induced NF-kappaB activity incubated for 30 mins prior to PMA challenge measured after 8 hrs by luciferase reporter gene assay; format: cell-based
Outline: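 SW1353 cells in DMEM/F12 with 10% FBS, electroporated with NF-κB luciferase plasmid (160 V, one 70-ms pulse), plated at 1.25 × 10⁵ cells/well. After 24 h, graded compound concentrations added 30 min before PMA 70 ng/mL, then 8 h incubation. Luciferase read-out, % inhibition versus vehicle, IC50 from dose curves. Sp-1 reporter served as nonspecific control.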

KB [7] = test: Cytotoxicity against human KB cells up to 25 ug/ml after 48 hrs by neutral red assay relative to control; format: cell-based; outline: as §1
Vero [8] = test: Cytotoxicity against African green monkey Vero cells after 48 hrs by neutral red assay relative to control; format: cell-based; details: chlorocebus sabaeus; outline: as §2
[9] = Cytotoxicity against pig LLC-PK11 cells up to 25 ug/ml after 48 hrs by neutral red assay relative to control; format: cell-based, Sus scrofa; details: llc-pk11, 48 h; outline: as §1
SK-MEL [10] = test: Cytotoxicity against human SK-MEL cells after 48 hrs by neutral red assay relative to control; format: cell-based; outline: as §2
BT-549 [11] = test: Cytotoxicity against human BT549 cells after 48 hrs by neutral red assay relative to control; format: cell-based; details: BT-549, 48 h; outline: as §2
KB [12] = test: Cytotoxicity against human KB cells after 48 hrs by neutral red assay relative to control; format: cell-based; outline: as §2
SK-OV-3 [13] = test: Cytotoxicity against human SKOV3 cells after 48 hrs by neutral red assay relative to control; format: cell-based; details: SK-OV-3, 48 h; outline: as §2
SW1353 = test: Antiinflammatory activity in human SW1353 cells assessed as inhibition of PMA-induced NF-kappaB activity up to 25 ug/ml incubated for 30 mins prior to PMA challenge measured after 8 hrs by luciferase reporter gene assay; format: cell-based
Outline: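 SW1353 chondrosarcoma cells grown in DMEM/F12 with 10% FBS at 37 °C, 5% CO2. Cells electroporated with an NF-κB luciferase plasmid (50 μg/mL, 160 V, one 70-ms pulse) and plated at 1.25 × 10⁵ cells/well. After 24 h, compound was added 30 min before PMA (70 ng/mL), then 8 h incubation. Luciferase read-out as % inhibition vs vehicle; IC50 from dose curves. Sp-1 served as a counter-screen.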

Mus musculus = test: Antinociceptive activity in ip dosed Swiss mouse assessed as inhibition of acetic acid-induced writhing response administered 15 mins prior to acetic acid challenge measured for 20 mins relative to vehicle-treated control; format: functional, organism-based
Outline: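 Mice dosed i.p. with compound or vehicle 15 min before testing, or with indomethacin 3 mg/kg i.p. 30 min before. After 15 min habituation in an enclosure, 0.9% acetic acid given i.p. (1 ml/0.1 kg) and writhes counted for 20 min. Non-responders excluded; n = 4-6; mean ± SD.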

Rattus norvegicus [14] = test: Antiinflammatory activity in albino rat assessed as inhibition of carrageenan-induced paw edema at 30 mg/kg, ip administered 1 hr prior to carrageenan challenge measured 2 hrs after induction of inflammation relative to control; format: functional
Outline: (§3)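 Adult albino rats of both sexes, 120–150 g, groups of five, pre-hydrated with 3 ml water orally. Compounds suspended in distilled water with few drops Tween 80, given ip 1 h before subplantar s.c. 1% carrageenan into right hind paw. Paw thickness measured by dial calipers, left paw as control. % inhibition = (1 – Lt/Lc) × 100 versus saline/Tween 80 group.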

Rattus norvegicus [15] = test: Antiinflammatory activity in albino rat assessed as inhibition of carrageenan-induced paw edema at 30 mg/kg, ip administered 1 hr prior to carrageenan challenge measured 3 hrs after induction of inflammation relative to control; format: functional; outline: as §3
Rattus norvegicus [16] = test: Antiinflammatory activity in albino rat assessed as inhibition of carrageenan-induced paw edema at 30 mg/kg, ip administered 1 hr prior to carrageenan challenge measured 4 hrs after induction of inflammation relative to control; format: functional; outline: as §3
Rattus norvegicus [17] = test: Antiinflammatory activity in albino rat assessed as inhibition of carrageenan-induced paw edema at 30 mg/kg, ip administered 1 hr prior to carrageenan challenge measured 1 hr after induction of inflammation relative to control; format: functional; outline: as §3
[18] = biological target: T1, Nitric oxide synthase, inducible (Mus musculus) (UniProt P29477); test: Antiinflammatory activity in mouse RAW264.7 cells assessed as inhibition of LPS-induced iNOS activity up to 25 ug/ml incubated for 30 mins prior to LPS challenge measured after 24 hrs by Griess assay; format: cell-based
T1 sequence (whole entry): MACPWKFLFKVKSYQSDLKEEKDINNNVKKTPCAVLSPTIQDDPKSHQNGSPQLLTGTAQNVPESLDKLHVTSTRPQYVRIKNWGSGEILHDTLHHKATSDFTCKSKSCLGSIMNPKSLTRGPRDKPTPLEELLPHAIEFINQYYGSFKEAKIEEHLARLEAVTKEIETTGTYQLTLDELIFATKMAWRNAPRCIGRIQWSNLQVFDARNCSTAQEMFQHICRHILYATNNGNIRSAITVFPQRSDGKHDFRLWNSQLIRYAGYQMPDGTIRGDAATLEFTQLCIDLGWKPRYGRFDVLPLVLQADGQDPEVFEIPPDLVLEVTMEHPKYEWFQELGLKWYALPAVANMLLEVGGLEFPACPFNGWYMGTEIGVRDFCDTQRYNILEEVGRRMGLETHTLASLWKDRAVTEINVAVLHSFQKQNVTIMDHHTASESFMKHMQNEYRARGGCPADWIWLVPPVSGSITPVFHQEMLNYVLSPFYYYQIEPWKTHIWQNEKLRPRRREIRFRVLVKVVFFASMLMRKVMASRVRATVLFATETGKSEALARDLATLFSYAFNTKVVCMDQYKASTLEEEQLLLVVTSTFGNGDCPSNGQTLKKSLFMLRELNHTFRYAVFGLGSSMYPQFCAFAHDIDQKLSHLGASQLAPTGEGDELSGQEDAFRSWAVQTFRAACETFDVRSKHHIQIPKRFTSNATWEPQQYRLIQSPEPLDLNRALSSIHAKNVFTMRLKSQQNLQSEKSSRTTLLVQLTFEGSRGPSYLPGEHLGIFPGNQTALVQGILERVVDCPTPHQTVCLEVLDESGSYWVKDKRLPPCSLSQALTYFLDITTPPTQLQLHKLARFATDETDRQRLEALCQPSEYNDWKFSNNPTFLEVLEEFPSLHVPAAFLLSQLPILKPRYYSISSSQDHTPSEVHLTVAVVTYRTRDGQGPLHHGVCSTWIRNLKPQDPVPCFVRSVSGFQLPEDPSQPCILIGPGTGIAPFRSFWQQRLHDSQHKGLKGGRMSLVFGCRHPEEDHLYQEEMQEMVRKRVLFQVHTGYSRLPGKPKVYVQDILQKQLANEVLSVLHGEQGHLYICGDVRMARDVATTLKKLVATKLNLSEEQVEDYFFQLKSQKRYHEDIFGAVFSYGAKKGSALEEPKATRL
Outline: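 RAW264.7 macrophages seeded at 50,000 cells/well and grown 24 h to ≥75% confluency. Compounds in serum-free medium added 30 min before LPS (5 μg/mL), then 24 h incubation. Nitrite in the supernatant measured with Griess reagent.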

Row | Compound | Activity (SK-MEL [1]) | Activity (SK-OV-3 [2]) | Activity (BT-549 [3]) | Activity (Vero [4]) | IC50 [5] [µM] | IC50 [6] [µM] | Activity (KB [7]) | IC50 (Vero [8]) [µM] | Activity [9] | IC50 (SK-MEL [10]) [µM] | IC50 (BT-549 [11]) [µM] | IC50 (KB [12]) [µM] | IC50 (SK-OV-3 [13]) [µM] | inhibition (SW1353) | inhibition (Mus musculus) | inhibition in vivo at 30 mg/kg (Rattus norvegicus [14]) [%] | inhibition in vivo at 30 mg/kg (Rattus norvegicus [15]) [%] | inhibition in vivo at 30 mg/kg (Rattus norvegicus [16]) [%] | inhibition in vivo at 30 mg/kg (Rattus norvegicus [17]) [%] | inhibition [18]
1 | O=c1sc2ccccc2n1CCCCN1CCN(CCCn2c(=O)sc3ccccc32)CC1 | Non-toxic | Non-toxic | Non-toxic | Non-toxic | 19.2 | 1.71 | Non-toxic | – | – | – | – | – | – | – | – | – | – | – | – | –
2 | O=c1oc2ccccc2n1CCCCCN1CCN(CCCCCn2c(=O)oc3ccccc32)CC1 | Non-toxic | Non-toxic | Non-toxic | – | – | 3.43 | Non-toxic | 19.4 | Non-toxic | – | – | – | – | – | – | – | – | – | – | –
3 | O=c1sc2ccccc2n1CCCCCN1CCN(CCn2c(=O)sc3ccccc32)CC1 | Non-toxic | Non-toxic | Non-toxic | – | – | 1.71 | Non-toxic | 23.8 | Non-toxic | – | – | – | – | – | – | – | – | – | – | –
4 | c1ccc2oc(SCCCCN3CCN(CCCCSc4nc5ccccc5o4)CC3)nc2c1 | – | Non-toxic | – | Non-toxic | 23.5 | 1.4 | – | – | – | 25 | 22.5 | 25 | – | – | – | – | – | – | – | –
5 | O=c1sc2ccccc2n1CCCCCN1CCN(CCCCCn2c(=O)sc3ccccc32)CC1 | – | – | – | Non-toxic | – | – | Non-toxic | – | Non-toxic | 19.8 | 19.3 | – | 25 | – | – | – | – | – | – | –
6 | COc1cccc2c1C(=O)c1c(O)c3c(c(O)c1C2=O)C[C@@](O)(C(=O)CO)C[C@@H]3O[C@H]1C[C@H](N)[C@H](O)[C@H](C)O1 [DOXORUBICIN] | – | – | – | – | 0.79 | – | – | 0.92 | – | 0.14 | 0.17 | 0.22 | 0.2 | – | – | – | – | – | – | –
7 | O=c1sc2ccccc2n1CCCN1CCN(CCCn2c(=O)sc3ccccc32)CC1 | Non-toxic | Non-toxic | Non-toxic | Non-toxic | 23.5 | – | Non-toxic | – | – | – | – | – | – | inactive | – | – | – | – | – | –
8 | c1ccc2sc(SCCCCN3CCN(CCCCSc4nc5ccccc5s4)CC3)nc2c1 | – | Non-toxic | Non-toxic | Non-toxic | – | 0.34 | – | – | Non-toxic | 17.5 | – | 25 | – | – | Dose-dependent effect | 64.3 | 63.4 | 47.1 | 59.9 | –
9 | O=c1sc2ccccc2n1CCCCCCN1CCN(CCCCCCn2c(=O)sc3ccccc32)CC1 | Non-toxic | – | – | Non-toxic | – | 0.41 | – | – | Non-toxic | – | 24.3 | 20.8 | 24.3 | – | Dose-dependent effect | 37.5 | 39.3 | 36.9 | 32.2 | –
10 | O=C(c1ccccc1)c1ccc2n1CCC2C(=O)O (stereo unspecified) [KETOROLAC] | – | – | – | – | – | – | – | – | – | – | – | – | – | – | – | 74.2 | 75.4 | 79.3 | 70.5 | –
11 | O=c1oc2ccccc2n1CCCCCN1CCN(CCCCn2c(=O)oc3ccccc32)CC1 | Non-toxic | Non-toxic | Non-toxic | – | – | – | Non-toxic | 17.6 | Non-toxic | – | – | – | – | inactive | – | – | – | – | – | –
12 | O=c1sc2ccccc2n1CCCCCCN1CCN(CCCCn2c(=O)sc3ccccc32)CC1 | – | Non-toxic | – | Non-toxic | – | 0.83 | – | – | Non-toxic | 14.5 | 21.3 | 19.5 | – | – | – | – | – | – | – | –
13 | O=c1sc2ccccc2n1CCCCCCN1CCN(CCCCCn2c(=O)sc3ccccc32)CC1 | Non-toxic | – | – | – | – | 1.06 | Non-toxic | 25 | Non-toxic | – | 19.6 | – | 25 | – | – | 41.1 | 34.7 | 34.9 | 33.9 | –
14 | O=c1sc2ccccc2n1CCCN1CCN(CCn2c(=O)sc3ccccc32)CC1 | Non-toxic | Non-toxic | Non-toxic | Non-toxic | 24.1 | – | Non-toxic | – | – | – | – | – | – | inactive | – | – | – | – | – | inactive
15 | O=c1sc2ccccc2n1CCCCN1CCN(CCn2c(=O)sc3ccccc32)CC1 | Non-toxic | Non-toxic | Non-toxic | Non-toxic | – | – | Non-toxic | – | Non-toxic | – | – | – | – | inactive | – | – | – | – | – | inactive
